Measurements published in paper PMC3344817 (ChemMedChem, 2011).

Key:
CEM T-lymphocytes = experiment: Cytotoxicity; type: cell-based, human; conditions: IC50 of 2 divided by IC50 of the compound
Molt 4/C8 T-lymphocytes = experiment: Cytotoxicity; type: cell-based, human; conditions: for IC50: Homo sapiens, Molt4/C8, 72 h, read-out: IC50, Molt 4/C8 cells; for RP (relative potency), Molt 4/C8 cells: IC50 of 2 divided by IC50 of the compound
L1210 cells = experiment: Cytotoxicity; type: cell-based, murine; conditions: for RP (relative potency), L1210 cells: IC50 of 2 divided by IC50 of the compound; for IC50: Mus musculus, L1210, 48 h, read-out: IC50, L1210 cells
[1] = CC50 by flow cytometry with propidium iodide, NIH-3T3 fibroblasts; type: cell-based, murine; conditions: mouse, NIH-3T3 fibroblasts (non-malignant)
Procedure, shortened: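 Adherent NIH-3T3 fibroblasts in DMEM received a range of test compound concentrations (DMSO solution) for 22 h at 37°C. CC50 was obtained by flow cytometry with propidium iodide, scoring plasma membrane disruption. Values are the mean of three independent experiments.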

Sup-T1 = experiment: CC50 by flow cytometry with propidium iodide, Sup-T1; type: cell-based, human
Procedure, shortened: (§1)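 Non-adherent lymphoma/leukaemia cells in RPMI were given a range of test compound concentrations (DMSO solution) for 22 h at 37°C. Plasma membrane disruption was scored by flow cytometry with propidium iodide to derive CC50, and values are the mean of three independent experiments. SI = CC50 toward NIH-3T3 fibroblasts ÷ CC50 toward the given non-adherent line.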

EL-4 = experiment: CC50 by flow cytometry with propidium iodide, EL-4; type: cell-based, murine
Procedure, shortened: as §1

CEM = experiment: CC50 by flow cytometry with propidium iodide, CEM; type: cell-based, human; conditions: CC50 toward NIH-3T3 fibroblasts / CC50 toward CEM
Procedure, shortened: as §1

[2] = test system: JURKAT, Nalm-6, SUP-T1, or CEM cells; experiment: Flow cytometry analysis of apoptosis and necrosis; type: cell-based, human; conditions: after 20 h; relative to the percentage at 8 h; four non-adherent cell lines
Procedure, shortened: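 Test compound was incubated with JURKAT, Nalm-6, SUP-T1 or CEM cells in RPMI. After 8 and 20 h, cells were stained with Annexin-V-FITC plus propidium iodide. Flow cytometry gave the percentages of apoptotic, necrotic and viable cells.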

human tumor cell lines = experiment: US National Cancer Institute human tumor cell line screen; type: cell-based; conditions: 48 h; Figure 4
JURKAT = experiment: CC50 by flow cytometry with propidium iodide, JURKAT; type: cell-based, human
Procedure, shortened: as §1

Nalm6 = experiment: CC50 by flow cytometry with propidium iodide, Nalm6; type: cell-based, human
Procedure, shortened: as §1

Compound: O=C1C(=Cc2ccccc2)CN(C(=O)C=CC(=O)N2CC(=Cc3ccccc3)C(=O)C(=Cc3ccccc3)C2)CC1=Cc1ccccc1 [1 f, 1,4-Bis-(3,5-dibenzylidene-4-oxo-piperidin-1-yl)but-2-ene-1,4-dione]
- RP (relative potency), CEM cells (CEM T-lymphocytes): 0.2
- IC50 (Molt 4/C8 T-lymphocytes): 4400 ± 2950 nM
- RP (relative potency), Molt 4/C8 cells (Molt 4/C8 T-lymphocytes): 1.8
- RP (relative potency), L1210 cells (L1210 cells): 0.3
- IC50 (L1210 cells): 28900 ± 2000 nM

Compound: O=C1C(=Cc2ccccc2)CN(C(=O)C(=O)N2CC(=Cc3ccccc3)C(=O)C(=Cc3ccccc3)C2)CC1=Cc1ccccc1 [Compound 1a, 1,2-Bis(3,5-dibenzylidene-4-oxo-piperidin-1-yl)ethane-1,2-dione]
- RP (relative potency), CEM cells (CEM T-lymphocytes): 2.5
- CC50 at 22 h [1]: 12800 nM
- SI (selectivity index), Sup-T1 (Sup-T1; CC50 toward NIH-3T3 fibroblasts / CC50 toward Sup-T1): 33
- CC50 (Sup-T1; Homo sapiens, SUP-T1, 22 h, read-out: CC50, Sup-T1): 384 nM
- IC50 (Molt 4/C8 T-lymphocytes): 460 ± 110 nM
- RP (relative potency), Molt 4/C8 cells (Molt 4/C8 T-lymphocytes): 18
- SI (selectivity index), EL-4 (EL-4; CC50 toward NIH-3T3 fibroblasts / CC50 toward EL-4): 412
- CC50 (EL-4; Mus musculus, EL4, 22 h, read-out: CC50, EL-4): 31 nM
- SI (selectivity index), CEM (CEM): 376
- RP (relative potency), L1210 cells (L1210 cells): 1.8
- IC50 (L1210 cells): 4460 ± 230 nM
- apoptotic cells [2]: doubling
- IC50 towards human tumor cell lines, comparison (human tumor cell lines): generally displays lower IC50 values than 1 b
- SI (selectivity index), JURKAT (JURKAT; CC50 toward NIH-3T3 fibroblasts / CC50 toward JURKAT): 441
- CC50 (JURKAT; Homo sapiens, Jurkat, 22 h, read-out: CC50, JURKAT): 29 nM
- SI (selectivity index), Nalm6 (Nalm6; CC50 toward NIH-3T3 fibroblasts / CC50 toward Nalm6): 581
- CC50 (Nalm6; Homo sapiens, NALM-6, 22 h, read-out: CC50, Nalm6): 22 nM

Compound: O=C1C(=Cc2ccccc2)CN(C(=O)CC(=O)N2CC(=Cc3ccccc3)C(=O)C(=Cc3ccccc3)C2)CC1=Cc1ccccc1 [Compound 1b, 1,3-Bis-(3,5-dibenzylidene-4-oxo-piperidin-1yl)propane-1,3-dione]
- RP (relative potency), CEM cells (CEM T-lymphocytes): 9.3
- IC50 (Molt 4/C8 T-lymphocytes): 70 ± 10 nM
- RP (relative potency), Molt 4/C8 cells (Molt 4/C8 T-lymphocytes): 115
- RP (relative potency), L1210 cells (L1210 cells): 6.5
- IC50 (L1210 cells): 1230 ± 380 nM

Compound: O=C1C(=Cc2ccccc2)CN(C(=O)CCC(=O)N2CC(=Cc3ccccc3)C(=O)C(=Cc3ccccc3)C2)CC1=Cc1ccccc1 [Compound 1c, 1,4-Bis-(3,5-dibenzylidene-4-oxo-piperidin-1-yl)butane-1,4-dione]
- RP (relative potency), CEM cells (CEM T-lymphocytes): 1.5
- IC50 (Molt 4/C8 T-lymphocytes): 570 ± 160 nM
- RP (relative potency), Molt 4/C8 cells (Molt 4/C8 T-lymphocytes): 14
- RP (relative potency), L1210 cells (L1210 cells): 0.6
- IC50 (L1210 cells): 14000 ± 1200 nM

Compound: O=C1C(=Cc2ccccc2)CN(C(=O)CCCC(=O)N2CC(=Cc3ccccc3)C(=O)C(=Cc3ccccc3)C2)CC1=Cc1ccccc1 [Compound 1d, 1,5-Bis-(3,5-dibenzylidene-4-oxo-piperidin-1-yl)pentane-1,5-dione]
- RP (relative potency), CEM cells (CEM T-lymphocytes): 0.9
- IC50 (Molt 4/C8 T-lymphocytes): 1610 ± 50 nM
- RP (relative potency), Molt 4/C8 cells (Molt 4/C8 T-lymphocytes): 5.0
- RP (relative potency), L1210 cells (L1210 cells): 0.7
- IC50 (L1210 cells): 11500 ± 300 nM

Compound: O=C1C(=Cc2ccccc2)CN(C(=O)CCCCCCC(=O)N2CC(=Cc3ccccc3)C(=O)C(=Cc3ccccc3)C2)CC1=Cc1ccccc1 [Compound 1e, 1,8-Bis-(3,5-dibenzylidene-4-oxo-piperidin-1-yl)octane-1,8-dione]
- RP (relative potency), CEM cells (CEM T-lymphocytes): 0.8
- IC50 (Molt 4/C8 T-lymphocytes): 1530 ± 540 nM
- RP (relative potency), Molt 4/C8 cells (Molt 4/C8 T-lymphocytes): 5.3
- RP (relative potency), L1210 cells (L1210 cells): 0.5
- IC50 (L1210 cells): 15300 ± 4200 nM

Compound: O=C1C(=Cc2ccccc2)CN(C(=O)C#CC(=O)N2CC(=Cc3ccccc3)C(=O)C(=Cc3ccccc3)C2)CC1=Cc1ccccc1 [Compound 1g, 1,4-Bis-(3,5-dibezylidene-4-oxo-piperidin-1-yl)-but-2-yne-1,4-dione]
- RP (relative potency), CEM cells (CEM T-lymphocytes): 0.6
- RP (relative potency), Molt 4/C8 cells (Molt 4/C8 T-lymphocytes): 5.4
- RP (relative potency), L1210 cells (L1210 cells): 0.8

Compound: O=C1C(=Cc2ccccc2)CN(C(=O)C=CC=CC(=O)N2CC(=Cc3ccccc3)C(=O)C(=Cc3ccccc3)C2)CC1=Cc1ccccc1 [Compound 1h, 1,6-Bis-(3,5-dibenzylidene-4-oxo-piperidin-1-yl)-hexa-2,4-diene-1,6-dione]
- RP (relative potency), CEM cells (CEM T-lymphocytes): 0.1
- IC50 (Molt 4/C8 T-lymphocytes): 25100 ± 15800 nM
- RP (relative potency), Molt 4/C8 cells (Molt 4/C8 T-lymphocytes): 0.3
- RP (relative potency), L1210 cells (L1210 cells): 0.1
- IC50 (L1210 cells): 79000 ± 10200 nM

Compound: O=C1C(=Cc2ccccc2)CN(C(=O)c2ccccc2C(=O)N2CC(=Cc3ccccc3)C(=O)C(=Cc3ccccc3)C2)CC1=Cc1ccccc1 [Compound 1i, 1,2-Bis-[(3,5-dibenzylidene-4-oxo-piperidin-1-yl)-1-carbonyl]benzene]
- RP (relative potency), CEM cells (CEM T-lymphocytes): 1.3
- RP (relative potency), Molt 4/C8 cells (Molt 4/C8 T-lymphocytes): 9.5
- RP (relative potency), L1210 cells (L1210 cells): 1.9

Compound: O=C1C(=Cc2ccccc2)CN(C(=O)c2cccc(C(=O)N3CC(=Cc4ccccc4)C(=O)C(=Cc4ccccc4)C3)c2)CC1=Cc1ccccc1 [Compound 1j, 1,3-Bis-[(3,5-dibenzylidene-4-oxo-piperidin-1-yl)-1-carbonyl]benzene]
- RP (relative potency), CEM cells (CEM T-lymphocytes): 0.1
- RP (relative potency), Molt 4/C8 cells (Molt 4/C8 T-lymphocytes): 0.7
- RP (relative potency), L1210 cells (L1210 cells): 0.1

Compound: N[C@@H](Cc1ccc(N(CCCl)CCCl)cc1)C(=O)O [Melphalan, reference compound]
- IC50 (Molt 4/C8 T-lymphocytes): 3240 ± 790 nM
